Laboratory results as given in publication PMC3114641 (ACS medicinal chemistry letters, 2011).
Like-named read-outs stand apart in the source and are kept apart here. Values belong to the compound of their own block, whether it stands above or below them.

Assays:
[1] = target: T1, chicken riboflavin binding protein (RfBP) (Gallus gallus, UniProt P02752); assay: Isothermal titration calorimetry; conditions: ITC; for KD: KD = 1/KA
T1 sequence (P02752 18-238): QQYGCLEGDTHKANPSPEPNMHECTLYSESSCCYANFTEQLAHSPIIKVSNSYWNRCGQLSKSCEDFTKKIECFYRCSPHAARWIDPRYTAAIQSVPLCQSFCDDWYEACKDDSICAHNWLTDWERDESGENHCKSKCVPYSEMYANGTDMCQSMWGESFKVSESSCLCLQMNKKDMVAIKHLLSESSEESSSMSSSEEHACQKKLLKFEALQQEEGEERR

[2] = target: RfBP; conditions: fluorescence quenching, cited from earlier work
[3] = target: T2, RfBP (Gallus gallus, UniProt P02752); assay: SPR solution competition: inhibition of RfBP adsorption to RF; type: binding, chicken
T2 sequence (P02752 18-238): T1 sequence (P02752 18-238)

[4] = target: T2, RfBP; assay: SPR direct binding of RfBP to ligand 1 immobilized on CM5 sensor chip; set-up: species or system chicken
Procedure, shortened: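 Chicken RfBP was injected at 33.0 to 3.70 μM in HBS-EP buffer (pH 7.4) over a CM5 chip with an immobilized riboflavin-linker conjugate. Sensorgrams were fitted globally to a 1:1 Langmuir model to give kon and koff, and KD was derived from these kinetics. KD was also obtained by Scatchard analysis of bound RfBP against RfBP concentration.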

[5] = PBS pH 7.4, 25°C, calculated estimate
[6] = PBS pH 7.4, 25°C, calculated estimate (Table 2)
[7] = 0.1M NaAc pH 4.0, 25°C, calculated estimate
[8] = 0.1M Phosphate pH 7.4, 25°C, calculated estimate
[9] = 0.1M Tris pH 9.0, 25°C, calculated estimate

binding affinity towards the RfBP [1]: no binding affinity
KD ([1]; PBS pH 7.4, 25°C): No Binding Observed
SMILES: CN(C)CCCN1c2ccccc2Sc2ccc(Cl)cc21 [Chlorpromazine, chlorpromazine]

n (binding stoichiometry) ([1]; PBS pH 7.4, 25°C): 1.08 ±0.07
ΔH ([1]; PBS pH 7.4, 25°C): -11.5 ± 1.72 kcal/mol
ΔG [1, 5]: -9.85 kcal/mol
ΔS [1, 6]: −0.02 kJ mol^−1 K^−1
SMILES: Cc1cc2nc3c(=O)[nH]c(=O)nc-3n(C)c2cc1C [Lumiflavin, lumiflavin]

binding affinity towards the RfBP [1]: no binding affinity
KD ([1]; PBS pH 7.4, 25°C): No Binding Observed
SMILES: OCCN1CCN(CCCN2c3ccccc3Sc3ccc(Cl)cc32)CC1 [Perphenazine, perphenazine]

inhibitory activity, fold more potent than N(3) derivative 1 ([3]; SPR Ki comparison): approximately 7 fold
n (binding stoichiometry) ([1]; 0.1M NaAc pH 4.0, 25°C): 0.70±0.04
ΔH ([1]; 0.1M NaAc pH 4.0, 25°C): -24.07 ± 2.49 kcal/mol
ΔG [1, 7]: -9.99 kcal/mol
ΔS [1, 7]: -0.0478 kcal/mol
n (binding stoichiometry) ([1]; 0.1M Phosphate pH 7.4, 25°C): 0.81±0.03
ΔH ([1]; 0.1M Phosphate pH 7.4, 25°C): -19.6 ± 1.36 kcal/mol
ΔG [1, 8]: -11.1 kcal/mol
ΔS [1, 8]: -0.0287 kcal/mol
n (binding stoichiometry) ([1]; 0.1M Tris pH 9.0, 25°C): 0.82±0.03
ΔH ([1]; 0.1M Tris pH 9.0, 25°C): -23.7 ± 2.15 kcal/mol
ΔG [1, 9]: -10.2 kcal/mol
ΔS [1, 9]: -0.0454 kcal/mol
n (binding stoichiometry) ([1]; PBS pH 7.4, 25°C): 0.78±0.02
ΔH ([1]; PBS pH 7.4, 25°C): -21.8 ± 1.36 kcal/mol
ΔG [1, 5]: -11.4 kcal/mol
ΔS ([1]; PBS pH 7.4, 25°C, calculated estimate (Table 1)): -0.0359 kcal/mol
ΔS [1, 6]: −0.15 kJ mol^−1 K^−1
SMILES: Cc1cc2nc3c(=O)[nH]c(=O)nc-3n(C[C@H](O)[C@H](O)[C@H](O)CO)c2cc1C [RF, riboflavin]
Kd ([2]; 0.01M phosphate buffer): 1.3 nM
Kd ([2]; 0.1 M phosphate buffer): 2 nM

inhibition of RfBP adsorption to the surface ([3]; RfBP 11.1 µM, ligand concentrations above ~500 µM): approximately 90%
Kd [4]: 14500 nM
koff [4]: 0.00149 s⁻¹
kon [4]: 103 M⁻¹ s⁻¹
SMILES: Cc1cc2nc3c(=O)n(CC(=O)NCCCN)c(=O)nc-3n(C[C@H](O)[C@H](O)[C@H](O)CO)c2cc1C [compound 1]
